Test results as given in ChEMBL document CHEMBL1137767, “2-(3-Aryl-2-propenoyl)-3-methylquinoxaline-1,4-dioxides: a novel cluster of tumor-specific cytotoxins which reverse multidrug resistance” (Bioorg Med Chem, 2009).
pIC50: −log10 of the molar value. Active and inactive are the calls of the source. The rule behind the calls is not given here.

Experiments:
[1] = Growth inhibition of human Molt4/C8 cells after 3 days; assay type: functional, cell-based; conditions: MOLT-4, 72 h
Method in brief: (§1)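 Human CEM and Molt 4/C8 T-lymphocytes were grown for three days with or without serial dilutions of the compound. IC50 is the concentration that inhibits cell growth by 50%.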

CCRF-CEM [2] = assay: Growth inhibition of human CEM cells after 3 days; assay type: functional, cell-based; conditions: 72 h; method in brief: as §1
[3] = molecular target: T1, ATP-dependent translocase ABCB1 (Homo sapiens, UniProt P08183); assay: Reversal of P-glycoprotein-mediated multidrug resistance in human MDR1 gene transfected mouse L5178Y cells assessed as fluorescence activity ratio at 20 uM by rhodamine 123 accumulation assay; assay type: cell-based
T1 sequence (P08183 whole entry): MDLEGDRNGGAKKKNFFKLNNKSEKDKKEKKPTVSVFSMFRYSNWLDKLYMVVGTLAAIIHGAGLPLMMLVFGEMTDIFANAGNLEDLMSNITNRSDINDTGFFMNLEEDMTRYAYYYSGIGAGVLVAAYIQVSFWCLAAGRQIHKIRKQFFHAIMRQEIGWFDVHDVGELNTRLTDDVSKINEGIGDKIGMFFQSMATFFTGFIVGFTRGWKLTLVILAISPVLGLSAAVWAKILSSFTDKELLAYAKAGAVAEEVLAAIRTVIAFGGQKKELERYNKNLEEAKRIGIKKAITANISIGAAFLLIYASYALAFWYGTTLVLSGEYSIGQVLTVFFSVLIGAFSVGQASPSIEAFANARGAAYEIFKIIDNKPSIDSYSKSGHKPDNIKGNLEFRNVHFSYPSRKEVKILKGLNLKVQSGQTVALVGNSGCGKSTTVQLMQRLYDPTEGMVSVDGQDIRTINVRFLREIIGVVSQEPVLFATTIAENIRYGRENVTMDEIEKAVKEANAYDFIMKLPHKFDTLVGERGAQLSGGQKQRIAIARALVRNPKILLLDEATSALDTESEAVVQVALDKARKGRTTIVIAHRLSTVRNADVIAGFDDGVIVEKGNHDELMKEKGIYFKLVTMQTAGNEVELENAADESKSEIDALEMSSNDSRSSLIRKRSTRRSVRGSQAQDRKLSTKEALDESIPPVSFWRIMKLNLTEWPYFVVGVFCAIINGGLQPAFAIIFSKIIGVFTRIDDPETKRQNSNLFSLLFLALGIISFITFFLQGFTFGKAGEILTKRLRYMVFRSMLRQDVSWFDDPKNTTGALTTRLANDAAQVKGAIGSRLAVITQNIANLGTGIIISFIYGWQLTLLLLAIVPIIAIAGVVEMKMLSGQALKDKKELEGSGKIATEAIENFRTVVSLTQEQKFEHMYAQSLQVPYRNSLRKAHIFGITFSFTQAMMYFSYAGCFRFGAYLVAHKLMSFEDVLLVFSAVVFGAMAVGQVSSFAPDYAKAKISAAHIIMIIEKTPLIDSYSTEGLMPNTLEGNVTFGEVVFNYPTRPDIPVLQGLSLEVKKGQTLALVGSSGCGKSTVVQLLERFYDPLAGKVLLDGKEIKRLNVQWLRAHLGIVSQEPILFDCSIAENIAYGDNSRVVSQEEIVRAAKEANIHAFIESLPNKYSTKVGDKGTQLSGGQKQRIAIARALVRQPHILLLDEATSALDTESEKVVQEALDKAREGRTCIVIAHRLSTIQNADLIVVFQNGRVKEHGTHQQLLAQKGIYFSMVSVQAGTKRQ
Method in brief: (§2)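 Murine L-5178Y lymphoma cells transfected with human MDR1 gene (P-gp-overexpressing), alongside parental cells, treated or untreated with compound; rhodamine 123 accumulation measured by fluorescence; FAR = ratio of fluorescence intensity in treated versus untreated cells, values above 1 taken as MDR reversal.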

[4] = molecular target: T1, ATP-dependent translocase ABCB1; assay: Reversal of P-glycoprotein-mediated multidrug resistance in human MDR1 gene transfected mouse L5178Y cells assessed as fluorescence activity ratio at 200 uM by rhodamine 123 accumulation assay; assay type: cell-based; method in brief: as §2
[5] = Cytotoxicity against human HGF cells after 48 hrs; assay type: cell-based
[6] = Cytotoxicity against human HPC cells after 48 hrs; assay type: cell-based
[7] = Cytotoxicity against human HPLF cells after 48 hrs; assay type: cell-based
HL-60 [8] = assay: Cytotoxicity against human HL60 cells after 48 hrs; assay type: functional; conditions: HL-60, 48 h
HSC-2 = assay: Cytotoxicity against human HSC2 cells after 48 hrs; assay type: functional; conditions: HSC-2, 48 h
HSC-3 = assay: Cytotoxicity against human HSC3 cells after 48 hrs; assay type: functional; conditions: HSC-3, 48 h
HSC-4 = assay: Cytotoxicity against human HSC4 cells after 48 hrs; assay type: functional; conditions: HSC-4, 48 h
CCRF-CEM [9] = assay: Growth inhibition of human CCRF-CEM cells at 10 uM; assay type: functional, cell-based
Method in brief: (§3)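 Human tumor cell line panel (59 lines across leukemia, melanoma, non-small cell lung, colon, CNS, ovarian, renal, prostate, breast) treated at a single 10 uM concentration; growth inhibition recorded per line.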

HL-60 [10] = assay: Growth inhibition of human HL60 cells at 10 uM; assay type: functional, cell-based; method in brief: as §3
K562 = assay: Growth inhibition of human K562 cells at 10 uM; assay type: functional, cell-based; method in brief: as §3
RPMI8266 = assay: Growth inhibition of human […] cells at 10 uM; assay type: functional, cell-based; method in brief: as §3
A549 = assay: Growth inhibition of human A549 cells at 10 uM; assay type: functional, cell-based; method in brief: as §3
EKVX = assay: Growth inhibition of human EKVX cells at 10 uM; assay type: functional, cell-based; method in brief: as §3
HOP-92 = assay: Growth inhibition of human HOP92 cells at 10 uM; assay type: functional, cell-based; method in brief: as §3
NCI-H23 = assay: Growth inhibition of human NCI-H23 cells at 10 uM; assay type: functional, cell-based; method in brief: as §3
NCI-H460 = assay: Growth inhibition of human NCI-H460 cells at 10 uM; assay type: functional, cell-based; method in brief: as §3
NCI-H522 = assay: Growth inhibition of human NCI-H522 cells at 10 uM; assay type: functional, cell-based; method in brief: as §3
HCC 2998 = assay: Growth inhibition of human HCC2998 cells at 10 uM; assay type: functional, cell-based; method in brief: as §3
HCT-116 = assay: Growth inhibition of human HCT116 cells at 10 uM; assay type: functional, cell-based; method in brief: as §3
HCT-15 = assay: Growth inhibition of human HCT15 cells at 10 uM; assay type: functional, cell-based; method in brief: as §3
SW-620 = assay: Growth inhibition of human SW620 cells at 10 uM; assay type: functional, cell-based; method in brief: as §3
SF-295 = assay: Growth inhibition of human SF295 cells at 10 uM; assay type: functional, cell-based; method in brief: as §3
SNB-75 = assay: Growth inhibition of human SNB75 cells at 10 uM; assay type: functional, cell-based; method in brief: as §3
U-251 = assay: Growth inhibition of human U251 cells at 10 uM; assay type: functional, cell-based; method in brief: as §3
LOX IMVI = assay: Growth inhibition of human LOXIMVI cells at 10 uM; assay type: functional, cell-based; method in brief: as §3
M14 = assay: Growth inhibition of human M14 cells at 10 uM; assay type: functional, cell-based; method in brief: as §3
UACC-62 = assay: Growth inhibition of human UACC62 cells at 10 uM; assay type: functional, cell-based; method in brief: as §3
IGROV-1 = assay: Growth inhibition of human IGROV1 cells at 10 uM; assay type: functional, cell-based; method in brief: as §3
OVCAR-3 = assay: Growth inhibition of human OVCAR-3 cells at 10 uM; assay type: functional, cell-based; method in brief: as §3
OVCAR-4 = assay: Growth inhibition of human OVCAR4 cells at 10 uM; assay type: functional, cell-based; method in brief: as §3
OVCAR-8 = assay: Growth inhibition of human OVCAR8 cells at 10 uM; assay type: functional, cell-based; method in brief: as §3
A498 = assay: Growth inhibition of human A498 cells at 10 uM; assay type: functional, cell-based; method in brief: as §3
CAKI-1 = assay: Growth inhibition of human Caki1 cells at 10 uM; assay type: functional, cell-based; method in brief: as §3
RXF 393 = assay: Growth inhibition of human RXF393 cells at 10 uM; assay type: functional, cell-based; method in brief: as §3
UO-31 = assay: Growth inhibition of human UO31 cells at 10 uM; assay type: functional, cell-based; method in brief: as §3
PC-3 = assay: Growth inhibition of human PC3 cells at 10 uM; assay type: functional, cell-based; method in brief: as §3
DU-145 = assay: Growth inhibition of human DU145 cells at 10 uM; assay type: functional, cell-based; method in brief: as §3
MCF7 = assay: Growth inhibition of human MCF7 cells at 10 uM; assay type: functional, cell-based; method in brief: as §3
NCI/ADR-RES = assay: Growth inhibition of human NCI/ADR-RES cells at 10 uM; assay type: functional, cell-based; method in brief: as §3
MDA-MB-468 = assay: Growth inhibition of human MDA-MB-468 cells at 10 uM; assay type: functional, cell-based; method in brief: as §3
Hs-578T = assay: Growth inhibition of human Hs 578T cells at 10 uM; assay type: functional, cell-based; method in brief: as §3
MDA-MB-435 = assay: Growth inhibition of human MDA-MB-435 cells at 10 uM; assay type: functional, cell-based; method in brief: as §3
T47D = assay: Growth inhibition of human T47D cells at 10 uM; assay type: functional, cell-based; method in brief: as §3

SMILES: Cc1c(C(=O)/C=C/c2ccc(F)cc2)[n+]([O-])c2ccccc2[n+]1[O-]
- pIC50 [1]: 5.19
- pIC50 (CCRF-CEM [2]): 5.00
- Ratio [3]: 4.81
- Ratio [4]: 25.8
- CC50 at 48 h [5]: 31 µM
- CC50 at 48 h [6]: 48 µM
- CC50 at 48 h [7]: 20 µM
- CC50 (HL-60 [8]): 4.6 µM
- CC50 (HSC-2): 6.2 µM
- CC50 (HSC-3): 7.7 µM
- CC50 (HSC-4): 8.1 µM
- growth inhibition (GI) (CCRF-CEM [9]): Active
- growth inhibition (GI) (HL-60 [10]): Active
- growth inhibition (GI) (K562): Active
- growth inhibition (GI) (RPMI8266): Active
- growth inhibition (GI) (A549): Active
- growth inhibition (GI) (EKVX): Active
- growth inhibition (GI) (HOP-92): Active
- growth inhibition (GI) (NCI-H23): Active
- growth inhibition (GI) (NCI-H460): Active
- growth inhibition (GI) (NCI-H522): Active
- growth inhibition (GI) (HCC 2998): Active
- growth inhibition (GI) (HCT-116): Active
- growth inhibition (GI) (HCT-15): Active
- growth inhibition (GI) (SW-620): Active
- growth inhibition (GI) (SF-295): Active
- growth inhibition (GI) (SNB-75): Active
- growth inhibition (GI) (U-251): Active
- growth inhibition (GI) (LOX IMVI): Active
- growth inhibition (GI) (M14): Active
- growth inhibition (GI) (UACC-62): Active
- growth inhibition (GI) (IGROV-1): Active
- growth inhibition (GI) (OVCAR-3): Active
- growth inhibition (GI) (OVCAR-4): Active
- growth inhibition (GI) (OVCAR-8): Active
- growth inhibition (GI) (A498): Active
- growth inhibition (GI) (CAKI-1): Active
- growth inhibition (GI) (RXF 393): Active
- growth inhibition (GI) (UO-31): Active
- growth inhibition (GI) (PC-3): Active
- growth inhibition (GI) (DU-145): Active
- growth inhibition (GI) (MCF7): Active
- growth inhibition (GI) (NCI/ADR-RES): Active
- growth inhibition (GI) (MDA-MB-468): Active
- growth inhibition (GI) (Hs-578T): Active
- growth inhibition (GI) (MDA-MB-435): Active
- growth inhibition (GI) (T47D): Active
